# Reference: ChEMBL document CHEMBL2062385, “Bone-targeting glycol and NSAIDS ester prodrugs of rhein: synthesis, hydroxyapatite affinity, stability, anti-inflammatory, ulcerogenicity index and pharmacokinetics studies” (Eur J Med Chem, 2012)
# Calls of active or inactive are those of the source. No cut-off for these calls is given here.
# Legend:
# [1] = Prodrug conversion at pH 1.2 assessed as hydrolysis up to 24 hrs by HPLC analysis; format: physicochemical; settings: buffer, pH 1.2, 24 h
# In short: (§1)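 Prodrugs held at 37 °C for up to 24 h in phosphate-buffered saline adjusted to pH 1.2 or pH 7.4. Samples taken at set intervals. Released parent drugs quantified by C18 HPLC with methanol/0.1% H3PO4 90:10 (pH 2.3), 25 °C, 1.0 mL/min, 254 nm. Run in triplicate.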
# [2] = Prodrug conversion at pH 7.4 assessed as hydrolysis up to 24 hrs by HPLC analysis; format: physicochemical; settings: buffer, pH 7.4, 24 h; in short: as §1
# Mus musculus [3] = assay: Antiinflammatory activity in Kunming mouse assessed as inhibition of xylene-induced auricle tumefaction at 0.2 mmol/kg, po qd administered prior to challenge for 5 days measured 30 mins post challenge; format: functional
# In short: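 Male Kunming mice (18-22 g), ten per group, dosed once daily for 5 days at 0.2 mmol/kg; controls got 0.9% NaCl. A 7 mm filter soaked in xylene was held on the right ear for 30 s, 1 h after the last dose. Mice were killed 30 min later and 7 mm ear punches taken. Inhibition = (1 − a/b)×100%, from tumefaction degree of control and test groups.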
# Hydroxyapatite = assay: Binding affinity to bone mineral hydroxyapatite after 30 mins by RP-HPLC analysis
# In short: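 Each compound (10 mL, 0.1 mmol/L in water) stirred vigorously with 20, 40 or 80 mg hydroxyapatite for 30 min. Then analysed by HPLC on C18 with methanol/0.1% H3PO4 90:10 (pH 2.3), 25 °C, 1.0 mL/min, 254 nm detection. n = 3.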
# Mus musculus [4] = assay: Ulcerogenic activity in Kunming mouse assessed as ulcer index at 1 mmol/kg, po measured after 4 hrs; format: toxicity, organism-based; settings: in vivo
# In short: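 Kunming mice of either sex (18-22 g), ten per group, fasted from food and water for 24 h. Then given 1.0 mmol/kg orally as a suspension in 1% methylcellulose. Killed at 4 h; stomachs fixed 30 min in 10% formaldehyde, opened along the greater curvature and ulcers measured under a magnifier. Ulcer index = summed lesion length (mm) per stomach averaged over 10 animals.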
# Rattus norvegicus [5] = assay: AUC (0 to infinity) in Sprague-Dawley rat assessed as rhein at 10 mg/kg, po; format: ADME, organism-based, Plasma; parameters: time infinity, dose 10 mg/kg, route oral; settings: in vivo
# In short: (§2)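 SD rats of either sex (200 ± 20 g), six per group, dosed by gastric intubation after recovery from anesthesia. Arterial blood (~0.5 mL) drawn predose and at 0.17, 0.33, 0.5, 0.75, 1, 1.5, 2, 2.5, 3, 4, 5, 7 and 9 h. Plasma separated at once by centrifugation. Rhein in plasma measured by HPLC with diode-array detection.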
# [6] = AUC (0 to 9 hrs) in Sprague-Dawley rat at 5.26 mg/kg, po; format: ADME, organism-based; parameters: time < 9 hr, dose 5.26 mg/kg, route oral; settings: plasma; in short: as §2
# [7] = Cmax in Sprague-Dawley rat at 5.26 mg/kg, po; format: ADME, organism-based; parameters: dose 5.26 mg/kg, route oral; settings: in vivo; in short: as §2
# Rattus norvegicus [8] = assay: AUC (0 to 9 hrs) in Sprague-Dawley rat assessed as rhein at 10 mg/kg, po; format: ADME, organism-based, Plasma; parameters: time < 9 hr, dose 10 mg/kg, route oral; settings: in vivo; in short: as §2
# Rattus norvegicus [9] = assay: Cmax in Sprague-Dawley rat assessed as rhein at 10 mg/kg, po; format: ADME, organism-based; parameters: dose 10 mg/kg, route oral; settings: in vivo; in short: as §2
# [10] = Half life in Sprague-Dawley rat at 5.26 mg/kg, po; format: ADME, organism-based; parameters: dose 5.26 mg/kg, route oral; settings: in vivo; in short: as §2
# Rattus norvegicus [11] = assay: Half life in Sprague-Dawley rat assessed as rhein at 10 mg/kg, po; format: ADME, organism-based; parameters: dose 10 mg/kg, route oral; settings: in vivo; in short: as §2
# Rattus norvegicus [12] = assay: MRT (0 to 9 hrs) in Sprague-Dawley rat assessed as rhein at 10 mg/kg, po; format: ADME, organism-based; parameters: dose 10 mg/kg, route oral; settings: in vivo; in short: as §2
# [13] = MRT (0 to infinity) in Sprague-Dawley rat at 5.26 mg/kg, po; format: ADME, organism-based; parameters: dose 5.26 mg/kg, route oral; settings: in vivo; in short: as §2
# Rattus norvegicus [14] = assay: MRT (0 to infinity) in Sprague-Dawley rat assessed as rhein at 10 mg/kg, po; format: ADME, organism-based; parameters: dose 10 mg/kg, route oral; settings: in vivo; in short: as §2
# Rattus norvegicus [15] = assay: Tmax in Sprague-Dawley rat assessed as rhein at 10 mg/kg, po; format: ADME, organism-based; parameters: dose 10 mg/kg, route oral; settings: in vivo; in short: as §2
# [16] = AUC (0 to infinity) in Sprague-Dawley rat at 5.26 mg/kg, po; format: ADME, organism-based; parameters: time infinity, dose 5.26 mg/kg, route oral; settings: plasma; in short: as §2
# [17] = Tmax in Sprague-Dawley rat at 5.26 mg/kg, po; format: ADME, organism-based; parameters: dose 5.26 mg/kg, route oral; settings: in vivo; in short: as §2
# [18] = MRT (0 to 9 hrs) in Sprague-Dawley rat at 5.26 mg/kg, po; format: ADME, organism-based; parameters: dose 5.26 mg/kg, route oral; settings: in vivo; in short: as §2
# [19] = Tmax in Sprague-Dawley rat at 10 mg/kg, po; format: ADME, organism-based; parameters: dose 10 mg/kg, route oral; settings: in vivo; in short: as §2
# [20] = MRT (0 to 9 hrs) in Sprague-Dawley rat at 10 mg/kg, po; format: ADME, organism-based; parameters: dose 10 mg/kg, route oral; settings: in vivo; in short: as §2
# [21] = Cmax in Sprague-Dawley rat at 10 mg/kg, po; format: ADME, organism-based; parameters: dose 10 mg/kg, route oral; settings: in vivo; in short: as §2
# [22] = AUC (0 to 9 hrs) in Sprague-Dawley rat at 10 mg/kg, po; format: ADME, organism-based; parameters: time < 9 hr, dose 10 mg/kg, route oral; settings: plasma; in short: as §2
# [23] = AUC (0 to infinity) in Sprague-Dawley rat at 10 mg/kg, po; format: ADME, organism-based; parameters: time infinity, dose 10 mg/kg, route oral; settings: plasma; in short: as §2
# [24] = MRT (0 to infinity) in Sprague-Dawley rat at 10 mg/kg, po; format: ADME, organism-based; parameters: dose 10 mg/kg, route oral; settings: in vivo; in short: as §2
# [25] = Half life in Sprague-Dawley rat at 10 mg/kg, po; format: ADME, organism-based; parameters: dose 10 mg/kg, route oral; settings: in vivo; in short: as §2
Drug metabolism [1],Drug metabolism [2],Activity (Hydroxyapatite),SMILES,inhibition in vivo at 200 µmol/kg (Mus musculus [3]) [%],further results
Active,Active,Active,CC(=O)Oc1cccc2c1C(=O)c1c(OC(C)=O)cc(C(=O)OCCOC(=O)C(C)c3ccc(CC(C)C)cc3)cc1C2=O (stereo not given),35.2,–
Active,Active,Active,CC(=O)Oc1cccc2c1C(=O)c1c(OC(C)=O)cc(C(=O)OCCOCCOC(=O)C(C)c3ccc(CC(C)C)cc3)cc1C2=O (stereo not given),33,–
–,Active,inactive,CC(C)Cc1ccc(C(C)C(=O)O)cc1 (stereo not given) [IBUPROFEN],32,UI (Mus musculus [4]): 8.3
Active,Active,Active,CC(C)Cc1ccc(C(C)C(=O)OCCOCCOC(=O)c2cc(O)c3c(c2)C(=O)c2cccc(O)c2C3=O)cc1 (stereo not given),32.7,UI (Mus musculus [4]): 5.8
Active,Active,Active,CC(=O)Oc1cccc2c1C(=O)c1c(OC(C)=O)cc(C(=O)OCCOCCO)cc1C2=O,15,–
Active,Active,Active,CC(=O)Oc1cccc2c1C(=O)c1c(OC(C)=O)cc(C(=O)OCCOCCOCCOC(=O)C(C)c3ccc(CC(C)C)cc3)cc1C2=O (stereo not given),29.3,–
Active,Active,Active,CC(=O)Oc1cccc2c1C(=O)c1c(OC(C)=O)cc(C(=O)OCCO)cc1C2=O,16,–
Active,Active,Active,O=C(OCCOCCO)c1cc(O)c2c(c1)C(=O)c1cccc(O)c1C2=O,17.2,–
Active,Active,Active,O=C(OCCO)c1cc(O)c2c(c1)C(=O)c1cccc(O)c1C2=O,13.9,–
Active,Active,Active,COc1ccc2c(c1)c(CC(=O)OCCOC(=O)c1cc(OC(C)=O)c3c(c1)C(=O)c1cccc(OC(C)=O)c1C3=O)c(C)n2C(=O)c1ccc(Cl)cc1,23.4,–
Active,Active,Active,COc1ccc2cc(C(C)C(=O)OCCOC(=O)c3cc(OC(C)=O)c4c(c3)C(=O)c3cccc(OC(C)=O)c3C4=O)ccc2c1 (stereo not given),24.4,–
Active,Active,Active,CC(=O)Oc1cccc2c1C(=O)c1c(OC(C)=O)cc(C(=O)OCCOCCOCCO)cc1C2=O,19.5,–
Active,Active,Active,CC(C)Cc1ccc(C(C)C(=O)OCCOCCOCCOC(=O)c2cc(O)c3c(c2)C(=O)c2cccc(O)c2C3=O)cc1 (stereo not given),33.9,UI (Mus musculus [4]): 5.8

# Continued, compound first:
SMILES,Drug metabolism [1],Drug metabolism [2],Activity (Hydroxyapatite),inhibition in vivo at 200 µmol/kg (Mus musculus [3]) [%],further results
CC(=O)Oc1cccc2c1C(=O)c1c(OC(C)=O)cc(C(=O)OCCOC(=O)Cc3ccccc3Nc3c(Cl)cccc3Cl)cc1C2=O,Active,Active,Active,44,–
O=C(O)c1cc(O)c2c(c1)C(=O)c1cccc(O)c1C2=O [RHEIN],Active,–,Active,–,AUC (Rattus norvegicus [5]): 1394 ng·h/mL; AUC(0-t) at 9 h [6]: 1170 ng·h/mL; Cmax [7]: 432 ng/mL; AUC (Rattus norvegicus [8]): 1178 ng·h/mL; Cmax (Rattus norvegicus [9]): 291 ng/mL; half-life [10]: 1.24 h; t1/2 (Rattus norvegicus [11]): 2.771 h; MRT (Rattus norvegicus [12]): 4.291 h; MRT inf [13]: 3.78 h; MRT (Rattus norvegicus [14]): 5.699 h; Tmax (Rattus norvegicus [15]): 2.917 h; AUC(0-inf) [16]: 1380 ng·h/mL; Tmax [17]: 2.04 h; MRT last [18]: 2.92 h
CC(=O)Oc1ccccc1C(=O)OCCOC(=O)c1cc(O)c2c(c1)C(=O)c1cccc(O)c1C2=O,Active,Active,Active,19.6,–
CC(=O)Oc1cccc2c1C(=O)c1c(OC(C)=O)cc(C(=O)O)cc1C2=O [DIACEREIN],–,–,Active,29.2,–
O=C(Cc1ccccc1Nc1c(Cl)cccc1Cl)OCCOC(=O)c1cc(O)c2c(c1)C(=O)c1cccc(O)c1C2=O,Active,Active,Active,43.9,–
CC(=O)Oc1ccccc1C(=O)OCCOC(=O)c1cc(OC(C)=O)c2c(c1)C(=O)c1cccc(OC(C)=O)c1C2=O,Active,Active,Active,19.9,–
O=C(OCCOCCOCCO)c1cc(O)c2c(c1)C(=O)c1cccc(O)c1C2=O,Active,Active,Active,17.4,–
CC(C)Cc1ccc(C(C)C(=O)OCCOC(=O)c2cc(O)c3c(c2)C(=O)c2cccc(O)c2C3=O)cc1 (stereo not given),Active,Active,Active,41.2,UI (Mus musculus [4]): 5.8
O=C(O)Cc1ccccc1Nc1c(Cl)cccc1Cl [DICLOFENAC],–,–,–,41.9,–
COc1ccc2cc(C(C)C(=O)OCCOC(=O)c3cc(O)c4c(c3)C(=O)c3cccc(O)c3C4=O)ccc2c1 (stereo not given),Active,Active,Active,23.9,Tmax [19]: 1.75 h; MRT last [20]: 3.46 h; Cmax [21]: 1090 ng/mL; AUC(0-t) at 9 h [22]: 4420 ng·h/mL; AUC(0-inf) [23]: 4860 ng·h/mL; UI (Mus musculus [4]): 5.8; MRT inf [24]: 4.23 h; half-life [25]: 2.19 h
